Experimental findings from ChEMBL document CHEMBL1139586, “A linear discrimination analysis based virtual screening of trichomonacidal lead-like compounds: outcomes of in silico studies supported by experimental results” (2005) are described below.

One experiment concerns Trichomonas vaginalis. Nature of the experiment: In vitro cytostatic activity against Trichomonas vaginalis at a dose of 1 ug/ml after 24 hours. The class given is functional. In a few lines: (§1)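 T. vaginalis JH31A cultured in modified Diamond medium plus equine serum, 37 °C, 5% CO2. Compounds added at 100, 10 and 1 µg/ml 6 h post-seeding (0 h). Neubauer-chamber counts of viable parasites at 24 and 48 h. Cytostatic activity is the percentage growth inhibition relative to untreated controls.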
In turn, `CN1CC(=O)N(C)c2cc([N+](=O)[O-])ccc21` yielded a Cytostatic activity of 0%.

As to `CN1CC(=O)Nc2cc([N+](=O)[O-])ccc21`, the Cytostatic activity is recorded as 0%.

As for `O=C1Nc2cc([N+](=O)[O-])ccc2N2CCCCC12` (centres undefined), the Cytostatic activity came out at 0%.

In turn, `O=C1Nc2cc([N+](=O)[O-])ccc2N2Cc3ccccc3CC12` (centres undefined) came in with a Cytostatic activity of 0%.

The molecule `CN1C(=O)C[N+](C)(C)c2ccc([N+](=O)[O-])cc21.[Cl-]` gave a Cytostatic activity of 0.17%.

`O=C1CN(CCCCCCCl)c2ccc([N+](=O)[O-])cc2N1` gave a Cytostatic activity of 8.76%.

In turn, `O=C1Nc2cc([N+](=O)[O-])ccc2N2CCCC12` (centres undefined) had a Cytostatic activity of 11.09%.

Turning to `CN1C(=O)CN(CCCCCCl)c2ccc([N+](=O)[O-])cc21`, the Cytostatic activity turned out to be 0%.

A further experiment deals with Trichomonas vaginalis. The experiment can be described thus: In vitro cytostatic activity against Trichomonas vaginalis at a dose of 1 ug/ml after 48 hours. The class given is functional. Put shortly:
as §1
Regarding `CN1CC(=O)N(C)c2cc([N+](=O)[O-])ccc21`, the Cytostatic activity is given as 0%.

Take `CN1CC(=O)Nc2cc([N+](=O)[O-])ccc21`: the Cytostatic activity turned out to be 8.32%.

`O=C1Nc2cc([N+](=O)[O-])ccc2N2CCCCC12` (centres undefined): the Cytostatic activity was 0%.

Take `O=C1Nc2cc([N+](=O)[O-])ccc2N2Cc3ccccc3CC12` (centres undefined): the Cytostatic activity was 0%.

With `CN1C(=O)C[N+](C)(C)c2ccc([N+](=O)[O-])cc21.[Cl-]`, the Cytostatic activity stood at 0.78%.

In turn, `O=C1CN(CCCCCCCl)c2ccc([N+](=O)[O-])cc2N1` came in with a Cytostatic activity of 0%.

`O=C1Nc2cc([N+](=O)[O-])ccc2N2CCCC12` (centres undefined): the Cytostatic activity is listed as 17.32%.

As to `CN1C(=O)CN(CCCCCCl)c2ccc([N+](=O)[O-])cc21`, the Cytostatic activity turned out to be 69.96%.

The test system of another experiment is Trichomonas vaginalis. Nature of the experiment: In vitro cytostatic activity against Trichomonas vaginalis at a dose of 10 ug/ml after 24 hours. The class given is functional. In a few lines: as §1
Molecule `CN1CC(=O)N(C)c2cc([N+](=O)[O-])ccc21` came in with a Cytostatic activity of 71.11%.

In the case of `CN1CC(=O)Nc2cc([N+](=O)[O-])ccc21`, the Cytostatic activity worked out at 59.05%.

Molecule `O=C1Nc2cc([N+](=O)[O-])ccc2N2CCCCC12` (centres undefined) gave a Cytostatic activity of 57.45%.

The molecule `O=C1Nc2cc([N+](=O)[O-])ccc2N2Cc3ccccc3CC12` (centres undefined) came in with a Cytostatic activity of 51.82%.

Molecule `CN1C(=O)C[N+](C)(C)c2ccc([N+](=O)[O-])cc21.[Cl-]` registered a Cytostatic activity of 72.85%.

In turn, `O=C1CN(CCCCCCCl)c2ccc([N+](=O)[O-])cc2N1` returned a Cytostatic activity of 79.28%.

`O=C1Nc2cc([N+](=O)[O-])ccc2N2CCCC12` (centres undefined) came in with a Cytostatic activity of 33.48%.

In turn, `CN1C(=O)CN(CCCCCCl)c2ccc([N+](=O)[O-])cc21` displayed a Cytostatic activity of 72.68%.

The subject of another experiment is Trichomonas vaginalis. Nature of the experiment: In vitro cytostatic activity against Trichomonas vaginalis at a dose of 10 ug/ml after 48 hours. The class given is functional. Put shortly: as §1
Molecule `CN1CC(=O)Nc2cc([N+](=O)[O-])ccc21` came in with a Cytostatic activity of 13.97%.

As for `O=C1Nc2cc([N+](=O)[O-])ccc2N2CCCCC12` (centres undefined), the Cytostatic activity was determined as 75.15%.

On to `O=C1Nc2cc([N+](=O)[O-])ccc2N2Cc3ccccc3CC12` (centres undefined), for which the Cytostatic activity was found to be 37.15%.

`CN1C(=O)C[N+](C)(C)c2ccc([N+](=O)[O-])cc21.[Cl-]` had a Cytostatic activity of 1.13%.

Turning to `O=C1CN(CCCCCCCl)c2ccc([N+](=O)[O-])cc2N1`, the Cytostatic activity worked out at 30.56%.

Consider `O=C1Nc2cc([N+](=O)[O-])ccc2N2CCCC12` (centres undefined), for which the Cytostatic activity stood at 54.22%.

Another experiment has as its system Trichomonas vaginalis. The experiment can be described thus: In vitro cytostatic activity against Trichomonas vaginalis at a dose of 100 ug/ml after 24 hours. The class given is functional. Put shortly: as §1
For the molecule `O=C1Nc2cc([N+](=O)[O-])ccc2N2Cc3ccccc3CC12` (centres undefined), the Cytostatic activity came to 85.53%.

A further experiment relates to Trichomonas vaginalis. Nature of the experiment: In vitro cytostatic activity against Trichomonas vaginalis at a dose of 100 ug/ml after 48 hours. The class given is functional. Put shortly: as §1
Regarding `O=C1Nc2cc([N+](=O)[O-])ccc2N2Cc3ccccc3CC12` (centres undefined), the Cytostatic activity was determined as 81.25%.

A further experiment deals with Trichomonas vaginalis. Nature of the experiment: In vitro cytocidal activity against Trichomonas vaginalis at a dose of 1 mg/mL after 24 hours. The class given is functional. Put shortly:
(§2)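 T. vaginalis strain JH31A grown in modified Diamond medium with equine serum at 37 °C, 5% CO2. Test agents added 6 h after seeding (0 h). Viable protozoa counted by Neubauer chamber after 24 and 48 h incubation at 37 °C. Cytocidal activity is the percentage reduction in viable organisms relative to untreated controls, from microscopic counts.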
`Cc1ncc([N+](=O)[O-])n1CCO` [METRONIDAZOLE] came in with a Cytocidal activity of 99.18%.

In another experiment the test system is Trichomonas vaginalis. Nature of the experiment: In vitro cytocidal activity against Trichomonas vaginalis at a dose of 1 mg/mL after 48 hours. The class given is functional. Put shortly:
as §2
The molecule `Cc1ncc([N+](=O)[O-])n1CCO` [METRONIDAZOLE] displayed a Cytocidal activity of 99.72%.

The subject of a further experiment is Trichomonas vaginalis. The experiment can be described thus: In vitro cytocidal activity against Trichomonas vaginalis at a dose of 2 mg/ml after 24 hours. The class given is functional. In a few lines: as §2
`Cc1ncc([N+](=O)[O-])n1CCO` [METRONIDAZOLE]: the Cytocidal activity worked out at 99.63%.

The subject of a further experiment is Trichomonas vaginalis. The experiment can be described thus: In vitro cytocidal activity against Trichomonas vaginalis at a dose of 2 mg/ml after 48 hours. The class given is functional. In a few lines: as §2
Turning to `Cc1ncc([N+](=O)[O-])n1CCO` [METRONIDAZOLE], the Cytocidal activity was 100%.

A further experiment relates to Trichomonas vaginalis. The experiment can be described thus: In vitro cytocidal activity against Trichomonas vaginalis at a dose of 10 ug/ml after 48 hours. The class given is functional. In a few lines: as §2
In turn, `CN1CC(=O)N(C)c2cc([N+](=O)[O-])ccc21` registered a Cytocidal activity of 92.03%.

With `CN1C(=O)CN(CCCCCCl)c2ccc([N+](=O)[O-])cc21`, the Cytocidal activity turned out to be 93.94%.

Another experiment has as its system Trichomonas vaginalis. Nature of the experiment: In vitro cytocidal activity against Trichomonas vaginalis at a dose of 0.5 mg/ml after 24 hours. The class given is functional. In a few lines: as §2
For `Cc1ncc([N+](=O)[O-])n1CCO` [METRONIDAZOLE], the Cytocidal activity is reported as 98.19%.

The test system of a further experiment is Trichomonas vaginalis. The experiment can be described thus: In vitro cytocidal activity against Trichomonas vaginalis at a dose of 0.5 mg/ml after 48 hours. The class given is functional. Put shortly:
as §2
In turn, `Cc1ncc([N+](=O)[O-])n1CCO` [METRONIDAZOLE] came in with a Cytocidal activity of 98.79%.

The test system of a further experiment is Trichomonas vaginalis. Nature of the experiment: In vitro cytocidal activity against Trichomonas vaginalis at a dose of 100 ug/ml after 24 hours. The class given is functional. In a few lines: as §2
`CN1CC(=O)N(C)c2cc([N+](=O)[O-])ccc21`: the Cytocidal activity was found to be 100%.

In turn, `CN1CC(=O)Nc2cc([N+](=O)[O-])ccc21` registered a Cytocidal activity of 100%.

Consider `O=C1Nc2cc([N+](=O)[O-])ccc2N2CCCCC12` (centres undefined), for which the Cytocidal activity came out at 98.43%.

The molecule `CN1C(=O)C[N+](C)(C)c2ccc([N+](=O)[O-])cc21.[Cl-]` showed a Cytocidal activity of 100%.

On to `O=C1CN(CCCCCCCl)c2ccc([N+](=O)[O-])cc2N1`, for which the Cytocidal activity worked out at 99.15%.

With `O=C1Nc2cc([N+](=O)[O-])ccc2N2CCCC12` (centres undefined), the Cytocidal activity was 59.99%.

Turning to `CN1C(=O)CN(CCCCCCl)c2ccc([N+](=O)[O-])cc21`, the Cytocidal activity amounted to 100%.

In the next experiment the test system is Trichomonas vaginalis. The experiment can be described thus: In vitro cytocidal activity against Trichomonas vaginalis at a dose of 100 ug/ml after 48 hours. The class given is functional. In a few lines: as §2
`CN1CC(=O)N(C)c2cc([N+](=O)[O-])ccc21` came in with a Cytocidal activity of 100%.

`CN1CC(=O)Nc2cc([N+](=O)[O-])ccc21` displayed a Cytocidal activity of 100%.

In turn, `O=C1Nc2cc([N+](=O)[O-])ccc2N2CCCCC12` (centres undefined) came in with a Cytocidal activity of 100%.

With `CN1C(=O)C[N+](C)(C)c2ccc([N+](=O)[O-])cc21.[Cl-]`, the Cytocidal activity came to 100%.

`O=C1CN(CCCCCCCl)c2ccc([N+](=O)[O-])cc2N1` gave a Cytocidal activity of 99.83%.

Regarding `O=C1Nc2cc([N+](=O)[O-])ccc2N2CCCC12` (centres undefined), the Cytocidal activity came out at 100%.

`CN1C(=O)CN(CCCCCCl)c2ccc([N+](=O)[O-])cc21` yielded a Cytocidal activity of 100%.
